From ChEMBL document CHEMBL1128411, “Conformationally defined 6-s-trans-retinoic acid analogs. 2. Selective agonists for nuclear receptor binding and transcriptional activity” (J Med Chem, 1995) come the findings set out here.

The structures appear in SMILES notation. Some results are limits rather than exact numbers.

Experiment [1] deals with T1, Retinoic acid receptor RXR-alpha (Homo sapiens, UniProt P19793).
T1 sequence (P19793 whole entry): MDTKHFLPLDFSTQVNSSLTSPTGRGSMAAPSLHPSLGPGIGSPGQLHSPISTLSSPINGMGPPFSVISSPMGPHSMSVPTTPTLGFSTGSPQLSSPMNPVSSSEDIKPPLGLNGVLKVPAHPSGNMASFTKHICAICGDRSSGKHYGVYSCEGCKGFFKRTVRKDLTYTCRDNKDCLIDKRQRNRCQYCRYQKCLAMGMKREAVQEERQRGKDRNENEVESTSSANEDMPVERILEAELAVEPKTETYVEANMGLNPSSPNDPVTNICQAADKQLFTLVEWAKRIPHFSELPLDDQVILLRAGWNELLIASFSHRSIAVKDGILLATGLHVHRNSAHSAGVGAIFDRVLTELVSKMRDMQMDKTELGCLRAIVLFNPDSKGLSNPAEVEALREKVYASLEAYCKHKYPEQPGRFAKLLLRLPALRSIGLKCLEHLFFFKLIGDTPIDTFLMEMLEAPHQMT
In words: Binding affinity for human Retinoid X receptor RXR alpha. Summed up: (§1)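 Equilibrium fluorometric titration at 25 °C of recombinant E. coli-expressed apo-proteins (mCRABP-I, mCRABP-II, or hRXRα DEF ligand-binding domain). Ligands came from ethanol stocks, with concentrations set by UV/vis in hexane. Tryptophan fluorescence quenching was read and corrected for inner filter effects. A survey was run at 10^-6 M protein to check stoichiometry.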

For experiment [2], the target named is T2, Retinoic acid receptor RXR-alpha (Mus musculus, UniProt P28700).
T2 sequence (P28700 whole entry): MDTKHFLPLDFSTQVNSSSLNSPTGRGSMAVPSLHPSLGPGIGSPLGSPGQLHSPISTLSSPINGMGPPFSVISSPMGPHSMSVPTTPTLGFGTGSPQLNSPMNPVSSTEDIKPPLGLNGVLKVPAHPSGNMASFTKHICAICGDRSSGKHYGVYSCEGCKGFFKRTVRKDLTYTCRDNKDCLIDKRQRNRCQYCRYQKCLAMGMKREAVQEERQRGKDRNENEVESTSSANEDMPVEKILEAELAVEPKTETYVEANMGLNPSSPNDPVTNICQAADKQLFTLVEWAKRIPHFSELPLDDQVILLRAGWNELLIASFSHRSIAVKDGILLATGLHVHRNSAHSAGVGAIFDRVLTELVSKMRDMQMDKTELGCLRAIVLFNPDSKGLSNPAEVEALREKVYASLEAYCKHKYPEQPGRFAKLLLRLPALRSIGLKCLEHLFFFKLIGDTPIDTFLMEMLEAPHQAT
In words: Inhibition of binding to murine Retinoid X receptor RXR alpha.

Experiment [3] has as its target T3, Cellular retinoic acid-binding protein 2 (Mus musculus, UniProt P22935).
T3 sequence (P22935 whole entry): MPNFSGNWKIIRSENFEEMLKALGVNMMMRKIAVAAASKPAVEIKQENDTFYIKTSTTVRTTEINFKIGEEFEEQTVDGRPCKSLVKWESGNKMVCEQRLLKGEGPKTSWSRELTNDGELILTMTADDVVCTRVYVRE
As to the kind of experiment: Binding affinity for mouse Cytoplasmic retinoic acid binding protein type 2. Put shortly: as §1

Experiment [4] has as its target T4, Retinoic acid receptor beta (Mus musculus, UniProt P22605).
T4 sequence (P22605 whole entry): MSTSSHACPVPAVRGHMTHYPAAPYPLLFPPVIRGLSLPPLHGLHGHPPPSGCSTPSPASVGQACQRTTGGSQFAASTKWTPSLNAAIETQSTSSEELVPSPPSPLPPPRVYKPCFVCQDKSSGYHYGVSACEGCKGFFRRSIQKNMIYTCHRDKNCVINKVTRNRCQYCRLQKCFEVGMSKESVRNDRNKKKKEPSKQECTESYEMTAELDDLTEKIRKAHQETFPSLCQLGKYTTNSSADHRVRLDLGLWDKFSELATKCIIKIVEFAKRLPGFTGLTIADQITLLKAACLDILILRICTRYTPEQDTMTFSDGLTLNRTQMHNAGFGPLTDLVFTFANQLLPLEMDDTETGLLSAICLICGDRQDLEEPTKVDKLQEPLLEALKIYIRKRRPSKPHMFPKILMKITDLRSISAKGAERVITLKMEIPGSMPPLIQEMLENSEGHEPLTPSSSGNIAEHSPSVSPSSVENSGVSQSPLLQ
In words: Inhibition of murine Retinoic acid receptor RAR beta. Summed up:
(§2)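 Nucleosol fractions from COS-1 cells transfected with mouse RARα, β or γ cDNA in pSG5 were incubated with 5 nM [3H]-(all-E)-RA at 4 °C for 4 h. Competitor in ethanol was added at nine concentrations (0–10 μM) in duplicate. Bound label was separated on PD-10 desalting columns and counted by scintillation. IC50 came from a fit of percent specific binding.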

The target of experiment [5] is Cellular retinoic acid-binding protein 1 (Mus musculus, UniProt P62965). In words: Binding affinity for mouse Cytoplasmic retinoic acid binding protein type 1. Put shortly:
as §1

Experiment [6] addresses T5, Retinoic acid receptor gamma (Mus musculus, UniProt P18911).
T5 sequence (P18911 whole entry): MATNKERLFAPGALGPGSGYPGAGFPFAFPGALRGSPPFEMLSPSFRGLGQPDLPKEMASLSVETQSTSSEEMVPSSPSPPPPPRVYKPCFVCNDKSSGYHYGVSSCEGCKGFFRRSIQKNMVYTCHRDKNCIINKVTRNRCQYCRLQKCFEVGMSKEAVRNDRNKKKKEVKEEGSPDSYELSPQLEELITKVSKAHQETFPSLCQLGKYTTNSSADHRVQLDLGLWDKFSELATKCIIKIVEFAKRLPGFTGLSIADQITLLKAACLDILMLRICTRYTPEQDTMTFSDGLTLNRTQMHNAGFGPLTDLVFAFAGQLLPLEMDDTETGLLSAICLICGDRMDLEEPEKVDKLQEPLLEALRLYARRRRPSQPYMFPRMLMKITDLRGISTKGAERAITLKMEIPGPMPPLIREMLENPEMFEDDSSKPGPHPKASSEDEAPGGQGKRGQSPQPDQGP
As to the kind of experiment: Inhibition of binding to murine Retinoic acid receptor RAR gamma. Summed up:
as §2

Sequence of Cellular retinoic acid-binding protein 1 (P62965 whole entry): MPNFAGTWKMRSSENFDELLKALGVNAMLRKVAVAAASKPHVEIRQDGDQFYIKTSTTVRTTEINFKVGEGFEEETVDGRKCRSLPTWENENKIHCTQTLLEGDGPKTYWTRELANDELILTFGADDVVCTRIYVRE

Consider `CCC1=C(C(C)C)/C(=C/C(C)=C/C=C/C(C)=C/C(=O)O)CCC1`, for which the Kd in experiment [1] is greater than 200 nM; in experiment [3], 1.4 nM; in experiment [5] it was 0.3 nM. Also, the figures for the concentration for half-maximal inhibition (IC50) in experiment [2], in experiment [4] and in experiment [6] were greater than 1000 nM, 6 nM and 10 nM, respectively.
